The record followed here is ChEMBL document CHEMBL1148383, “Semisynthetic macrolide antibacterials derived from tylosin. Synthesis and structure-activity relationships of novel desmycosin analogues” (J Med Chem, 2004).

The test system of one series is Escherichia coli. Description: Antibacterial activity against Escherichia coli ATCC […]. The class given is functional. The essentials:
(§1)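 MICs were determined by broth microdilution following NCCLS guidelines. The test panel includes erythromycin-susceptible strains and erythromycin-resistant strains with constitutive or inducible MLSB phenotypes or with efflux resistance.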

Another series relates to Enterococcus faecalis. As to the kind of experiment: Antibacterial activity against Enterococcus faecalis ATCC 29212. Format: functional. The essentials:
as §1

The next series deals with Haemophilus influenzae. Description: Antibacterial activity against Haemophilus influenzae ATCC 49247. The class given is functional. The essentials:
as §1

A further series has as its system Streptococcus pneumoniae. Description: Antibacterial activity against Streptococcus pneumoniae PSCB-0541. Format: functional. A digest of the protocol: as §1
The subject of series [1] is Staphylococcus aureus. As to the kind of experiment: Antibacterial activity against Staphylococcus aureus ATCC 13709. The class given is functional. A digest of the protocol: as §1
Series [2] has as its system Staphylococcus aureus. Description: Antibacterial activity against Staphylococcus aureus PSCB-0330. Format: functional. A digest of the protocol:
as §1

Series [3] has as its system Streptococcus pyogenes. As to the kind of experiment: Antibacterial activity against Streptococcus pyogenes PSCB-0543. Format: functional. The essentials:
as §1

The subject of series [4] is Streptococcus pyogenes. Description: Antibacterial activity against Streptococcus pyogenes PSCB-0545. Format: functional. A digest of the protocol: as §1
Series [5] relates to Staphylococcus aureus. Description: Antibacterial activity against Staphylococcus aureus PSCB-0331. The class given is functional. A digest of the protocol: as §1
The test system of series [6] is Staphylococcus aureus. As to the kind of experiment: Antibacterial activity against Staphylococcus aureus PSCB-0538. Format: functional. The essentials: as §1
A short description of series [7]: Tmax in brain of mice at the oral dose of 50 mg/kg. Also noted: dose 50 mg/kg, route oral. Particulars: mouse. The class given is ADME, organism-based.
Series [8] is described as follows: Tmax in kidney of mice at the oral dose of 50 mg/kg. On the set-up: dose 50 mg/kg, route oral. Format: ADME, organism-based. Particulars: mouse.
Series [9] is described as follows: Tmax in liver of mice at the oral dose of 50 mg/kg. The class given is ADME, organism-based. On the set-up: dose 50 mg/kg, route oral. Particulars: mouse.
A short description of series [10]: Tmax in lungs of mice at the oral dose of 50 mg/kg. Format: ADME, organism-based, Lung. On the set-up: dose 50 mg/kg, route oral. The note with it: mouse.
A short description of series [11]: Tmax in spleen of mice at the oral dose of 50 mg/kg. The class given is ADME, organism-based. Also noted: dose 50 mg/kg, route oral. The note with it: mouse.
Series [12] deals with Mus musculus. As to the kind of experiment: T2 in kidney of mice at the oral dose of 50 mg/kg. Format: ADME, organism-based. On the set-up: dose 50 mg/kg, route oral. The note with it: in vivo.
For series [13], the system named is Mus musculus. As to the kind of experiment: T2 in liver of mice at the oral dose of 50 mg/kg. Format: ADME, organism-based. On the set-up: dose 50 mg/kg, route oral. Particulars: in vivo.
Series [14] relates to Mus musculus. As to the kind of experiment: T2 in lungs of mice at the oral dose of 50 mg/kg. The class given is ADME, organism-based, Lung. Also noted: dose 50 mg/kg, route oral. The note with it: in vivo.
The nature of series [15]: Cmax in spleen of mice at the oral dose of 50 mg/kg. The class given is ADME, organism-based. On the set-up: dose 50 mg/kg, route oral. Particulars: mouse.
In series [16] the test system is Mus musculus. Description: C2 in kidney of mice at the oral dose of 50 mg/kg. Format: ADME, organism-based. Also noted: dose 50 mg/kg, route oral. The note with it: in vivo.
In series [17] the test system is Mus musculus. As to the kind of experiment: C2 in liver of mice at the oral dose of 50 mg/kg. Format: ADME, organism-based. Also noted: dose 50 mg/kg, route oral. The note with it: in vivo.
Series [18] deals with Mus musculus. As to the kind of experiment: C2 in lungs of mice at the oral dose of 50 mg/kg. The class given is ADME, organism-based, Lung. Also noted: dose 50 mg/kg, route oral. The note with it: in vivo.
In series [19] the test system is Mus musculus. As to the kind of experiment: C2 in spleen of mice at the oral dose of 50 mg/kg. The class given is ADME, organism-based. On the set-up: dose 50 mg/kg, route oral. The note with it: in vivo.
Series [20] can be described thus: Cmax in kidney of mice at the oral dose of 50 mg/kg. The class given is ADME, organism-based. On the set-up: dose 50 mg/kg, route oral. Particulars: mouse.
Series [21] is described as follows: Cmax in liver of mice at the oral dose of 50 mg/kg. Format: ADME, organism-based. On the set-up: dose 50 mg/kg, route oral. Particulars: mouse.
Series [22] in a line: Cmax in lungs of mice at the oral dose of 50 mg/kg. The class given is ADME, organism-based, Lung. On the set-up: dose 50 mg/kg, route oral. Particulars: mouse.
Series [23] concerns Mus musculus. As to the kind of experiment: T2 in spleen of mice at the oral dose of 50 mg/kg. Particulars: in vivo. The class given is ADME, organism-based. Also noted: dose 50 mg/kg, route oral.

≈ marks a conversion by molar mass, not a printed value.

Take `CC[C@H]1O/C(O)=C/C(=O)[C@H](C)[C@@H](OC2OC(C)C(O)C(N(C)C)C2O)[C@@H](CC=O)C[C@@H](C)C(=O)/C=C/C(C)=C/[C@@H]1COC1OC(C)C(O)C(OC)C1OC` (some centres not stated): the MIC was over 128 µg/mL in the series with Escherichia coli; 8 µg/mL (≈ 10.4 µM) in the series on Enterococcus faecalis; over 128 µg/mL with Haemophilus influenzae; 8 µg/mL (≈ 10.4 µM) against Streptococcus pneumoniae; 8 µg/mL (≈ 10.4 µM) in the series with Staphylococcus aureus [1]; over 128 µg/mL with Staphylococcus aureus [2]. In addition, the MIC was found to be 32 µg/mL (≈ 41.6 µM) against Streptococcus pyogenes [3], 4 µg/mL (≈ 5.2 µM) against Streptococcus pyogenes [4], 32 µg/mL (≈ 41.6 µM) in the series on Staphylococcus aureus [5] and 16 µg/mL (≈ 20.8 µM) against Staphylococcus aureus [6].
On to `CC[C@H]1OC(=O)C[C@@H](O)[C@H](C)[C@@H](OC2OC(C)C(O)C(N(C)C)C2O)[C@@H](C/C=C/C(C)=O)C[C@@H](C)C(=O)/C=C/C(C)=C/[C@@H]1COC1OC(C)C(O)C(OC)C1OC` (some centres not stated), for which the Tmax in [7] was found to be 0 h; in [8], 2 h; in series [9], 2 h; in series [10], 2 h; in [11] it was 0.5 h. Further, the T2 in the series with Mus musculus [12] is 4 h; with Mus musculus [13], 4 h; in the series on Mus musculus [14], 0.5 h; with Mus musculus [23], 2 h. Moreover, the Cmax in series [15] was 7970 ng/g; in series [20] it was 14300 ng/g; in series [21], 33300 ng/g; in series [22], 10400 ng/g. The C2 in the series with Mus musculus [16] was 4.58 µg/g; in the series with Mus musculus [17], 24.43 µg/g; in the series on Mus musculus [18] it was 10.24 µg/g; in the series on Mus musculus [19] it was 7 µg/g. The MIC against Escherichia coli came out at 128 µg/mL (≈ 158 µM); in the series with Enterococcus faecalis, 1 µg/mL (≈ 1.23 µM); in the series with Haemophilus influenzae, 4 µg/mL (≈ 4.93 µM); with Streptococcus pneumoniae, 2 µg/mL (≈ 2.46 µM); with Staphylococcus aureus [1], 0.25 µg/mL (≈ 0.308 µM); in the series with Staphylococcus aureus [2] it was 128 µg/mL (≈ 158 µM). Besides, the MIC was 0.5 µg/mL (≈ 0.616 µM) with Streptococcus pyogenes [3], 0.5 µg/mL (≈ 0.616 µM) against Streptococcus pyogenes [4], 0.5 µg/mL (≈ 0.616 µM) in the series with Staphylococcus aureus [5] and 0.25 µg/mL (≈ 0.308 µM) in the series on Staphylococcus aureus [6].
Consider `CC[C@H]1OC(=O)C[C@@H](O)[C@H](C)[C@@H](O[C@@H]2O[C@H](C)[C@@H](O[C@H]3C[C@@](C)(O)[C@@H](O)[C@H](C)O3)[C@H](N(C)C)[C@H]2O)[C@@H](CC=O)C[C@@H](C)C(=O)/C=C/C(C)=C/[C@@H]1CO[C@@H]1O[C@H](C)[C@@H](O)[C@@H](OC)[C@H]1OC` [TYLOSIN], for which the MIC against Escherichia coli is 64 µg/mL (≈ 69.9 µM); in the series with Enterococcus faecalis, 1 µg/mL (≈ 1.09 µM); with Haemophilus influenzae, 8 µg/mL (≈ 8.73 µM); in the series with Streptococcus pneumoniae, 0.5 µg/mL (≈ 0.546 µM); with Staphylococcus aureus [1], 1 µg/mL (≈ 1.09 µM); against Staphylococcus aureus [2], over 128 µg/mL. Moreover, the MIC against Streptococcus pyogenes [3] came out at 1 µg/mL (≈ 1.09 µM); with Streptococcus pyogenes [4], 0.5 µg/mL (≈ 0.546 µM); in the series with Staphylococcus aureus [5] it was 1 µg/mL (≈ 1.09 µM); in the series on Staphylococcus aureus [6] it was 0.5 µg/mL (≈ 0.546 µM).
